Data set [1] has as its system L6. Briefly: Cytotoxicity against rat L6 cells after 70 hrs by alamar blue assay. It counts as cell-based. Conditions: L6, 70 h. In outline:
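Cells were exposed to serial dilutions for 70 h at 37 °C, 5% CO₂, then given resazurin for 2–3 h. IC50 came from sigmoidal curves; two independent runs in duplicate. Top concentration was 90 μg/mL, converted to μM by molecular weight.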
(In general: Resazurin is reduced to fluorescent resorufin, in cell work by metabolically active cells.)

Data set [2] deals with Trypanosoma brucei rhodesiense. Briefly: Antitrypanosomal activity against Trypanosoma brucei rhodesiense STIB900 after 70 hrs by alamar blue assay. In kind it is functional, organism-based. The following applies: STIB900, 70 h.
The nature of data set [3]: Selectivity index, ratio of IC50 for rat L6 cells to IC50 for Trypanosoma brucei rhodesiense STIB900. In kind it is toxicity, cell-based. The following applies: read-out: Ratio IC50. The method, boiled down: (§1)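 Each index is L6 IC50 divided by parasite IC50. L6 values are from the 70 h resazurin assay. T. b. rhodesiense STIB900 values are from the 70 h resazurin assay. P. falciparum K1 values are from erythrocytic-stage [³H]-hypoxanthine incorporation: 48 h drug exposure, then 24 h with label. L. donovani values are from the 72 h axenic amastigote CellTiter assay.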

In data set [4] the test system is Plasmodium falciparum. Briefly: Antiplasmodial activity against chloroquine-resistant Plasmodium falciparum K1 infected in human erythrocytes after 48 hrs assessed as [3H]hypoxanthine incorporation by liquid scintillation counting. In kind it is functional, organism-based.
The nature of data set [5]: Selectivity index, ratio of IC50 for rat L6 cells to IC50 for Plasmodium falciparum K1. In kind it is toxicity, cell-based. Conditions: read-out: Ratio IC50. The method, boiled down:
as §1

Data set [6] deals with Leishmania donovani. Briefly: Antileishmanial activity against Leishmania donovani MHOM/SD/62/1S-CL2D. It counts as functional, organism-based. The method, boiled down: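 Axenic amastigotes (MHOM/SD/62/1S-CL2_D) adapted from promastigotes and grown in amastigote medium at 37 °C. 6 × 10⁴ parasites per well were exposed to 2-fold serial dilutions for 72 h at 37 °C in humidified 5% CO₂. Growth was read with tetrazolium CellTiter reagent as absorbance at 490 nm. IC50 came from a four-parameter dose–response fit; duplicate determinations were averaged.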

A short description of data set [7]: Selectivity index, ratio of IC50 for rat L6 cells to IC50 for Leishmania donovani MHOM/SD/62/1S-CL2D. In kind it is toxicity, cell-based. The following applies: read-out: Ratio IC50. The method, boiled down:
as §1

Data set [8] deals with Trypanosoma brucei rhodesiense. Briefly: Antitrypanosomal activity against Trypanosoma brucei rhodesiense STIB900 infected in NMRI mouse assessed as mean parasitemia relaps day at 5 mg/kg, ip. In kind it is functional. The following applies: route intraperitoneal. The method, boiled down: (§2)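 Female NMRI mice infected ip with 2 × 10⁴ STIB900 bloodstream forms. Groups of four dosed ip daily on days 3–6 postinfection; compounds in DMSO diluted with water to 10% final DMSO. Untreated infected controls. Tail-blood parasitaemia checked on days 7 and 10, twice weekly to day 30, then weekly to day 60. Relapse day recorded for mean relapse day; cure means parasite-free survival to day 60.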

Data set [9] relates to Mus musculus. Briefly: Toxicity in NMRI mouse infected with Trypanosoma brucei rhodesiense STIB900 assessed as survival at 5 mg/kg, ip after administered for 4 consecutive days from day 3 postinfection measured after 7 to 30 days. It counts as organism-based. More on the design: dose 5 mg/kg, route intraperitoneal. The following applies: in vivo. The method, boiled down: as §2

Some results are limits rather than exact numbers.

As for `Cl.Cl.N=C(N)c1cccc(-n2cc(-c3ccc(C(=N)N)cc3O)nn2)c1`, the IC50 in [1] was greater than 210000 nM; in data set [2] it was 8 nM; in data set [4], 7 nM; in data set [6], 8000 nM. Further, the selectivity ratio was greater than 26200 in data set [3], greater than 30000 in data set [5] and greater than 26 in data set [7]. For the same compound, in data set [8], the Activity amounted to 39 days.

Turning to `COc1ccc(C(=N)N)cc1-n1cc(-c2ccc(C(=N)N)cc2)nn1.Cl.Cl`, the IC50 in data set [1] was greater than 201000 nM; in [2], 16 nM; in data set [4], 17 nM; in [6] it was 31000 nM. Moreover, the selectivity ratio in data set [3] was greater than 12600; in [5], greater than 11800; in data set [7], greater than 6. The Activity in data set [8] came to 23 days.

For the compound `CC(C)NC(=N)c1ccc(-n2cc(-c3ccc(C(=N)NC(C)C)cc3O)nn2)cc1.Cl.Cl`, the IC50 in data set [1] was greater than 180000 nM; in [2], 37 nM; in data set [4] it was 7 nM; in data set [6] it was greater than 50000 nM. In addition, the selectivity ratio in [3] was greater than 4860; in data set [5], greater than 25700. Also, in [9], the Activity result was “Non-toxic”.

In the case of `COc1ccc(C(=N)N)cc1-c1cn(-c2ccc(C(=N)N)cc2)nn1.Cl.Cl`, the IC50 in [1] was greater than 198000 nM; in data set [2], 8 nM; in [4], 7 nM; in data set [6] it was 4300 nM. Also, the selectivity ratio is greater than 24800 in data set [3], greater than 28300 in data set [5] and greater than 46 in [7]. Further, the Activity in [8] amounted to 15.5 days.

Regarding `COc1cc(C(=N)NC(C)C)ccc1-c1cn(-c2cccc(C(=N)NC(C)C)c2)nn1`, the IC50 was greater than 170000 nM in [1], 703 nM in data set [2], 34 nM in data set [4] and 32000 nM in data set [6]. For the same compound, the selectivity ratio in data set [3] was greater than 242; in data set [5], greater than 5000; in [7], greater than 5.

As for `COc1cc(C(=N)N)ccc1-c1cn(-c2ccc(C(=N)N)cc2)nn1.Cl.Cl`, the IC50 amounted to 59400 nM in data set [1], 31 nM in data set [2], 2 nM in [4] and 13000 nM in [6]. For the same compound, the figures for the selectivity ratio in [3], in data set [5] and in data set [7] were 1920, 29700 and 5, respectively. For the same compound, the Activity in data set [8] worked out at 60 days.

For the compound `Cl.Cl.N=C(N)c1ccc(-n2cc(-c3cc(C(=N)N)ccc3O)nn2)cc1`, the IC50 in [1] is greater than 219000 nM; in data set [2], 6 nM; in data set [4] it was 22 nM; in data set [6], greater than 50000 nM. Moreover, the results for the selectivity ratio in data set [3] and in data set [5] were greater than 36500 and greater than 9960, respectively. Besides, in [9], the Activity entry is “Non-toxic”.

As to `CC(C)NC(=N)c1cccc(-n2cc(-c3ccc(C(=N)NC(C)C)cc3O)nn2)c1.Cl.Cl`, the IC50 in [1] was greater than 175000 nM; in [2], 77 nM; in data set [4], 49 nM; in data set [6], greater than 100000 nM. The selectivity ratio in [3] is greater than 2270; in data set [5] it was greater than 3570. Also, in data set [8], the Activity is 18 days.

For `Cl.Cl.N=C(N)c1cccc(-c2cn(-c3ccc(C(=N)N)cc3O)nn2)c1`, the IC50 is greater than 209000 nM in data set [1], 175 nM in data set [2] and greater than 100000 nM in [6]. Besides, the selectivity ratio in data set [3] and in data set [5] was greater than 1190 throughout. Also, the Activity result was “Toxic” in [9] and 14 days in [8].

As to `Cl.Cl.c1cc(-c2cn(-c3ccc(C4=NCCN4)cc3)nn2)ccc1C1=NCCN1`, the IC50 was 101000 nM in [1], 53 nM in data set [2], 2 nM in [4] and greater than 100000 nM in [6]. Further, the selectivity ratio in data set [3] amounted to 1910; in data set [5], 50500. The results for the Activity result in [9] and in data set [8] were “Toxic” and 8 days, respectively.

For `COc1ccc(C2=NCCN2)cc1-c1cn(-c2ccc(C3=NCCN3)cc2)nn1.Cl.Cl`, the IC50 in data set [1] was greater than 188000 nM; in data set [2], 21 nM; in data set [4], 10 nM; in [6], greater than 100000 nM. Moreover, the selectivity ratio in data set [3] was greater than 8950; in data set [5] it was greater than 18800. For the same compound, the Activity entry in [9] is “Toxic”; in data set [8], 26 days.

In the case of `COc1ccc(C(=N)N)cc1-n1cc(-c2cccc(C(=N)N)c2)nn1.Cl.Cl`, the IC50 in data set [1] was greater than 224000 nM; in data set [2], 47 nM; in data set [4], 28 nM; in data set [6] it was greater than 100000 nM. Further, the selectivity ratio in data set [3] is greater than 4770; in [5] it was greater than 8000. In addition, the values for the Activity entry in [9] and in data set [8] were “Toxic” and 17 days, respectively.

Consider `CC(C)NC(=N)c1ccc(-c2cn(-c3ccc(C(=N)NC(C)C)cc3)nn2)cc1.Cl.Cl`, for which the 50% inhibitory concentration (IC50) was greater than 183000 nM in [1], 201 nM in data set [2], 5 nM in [4] and 25000 nM in data set [6]. Also, the selectivity ratio in [3] was greater than 910; in data set [5] it was greater than 36600; in [7], greater than 7. Further, the Activity in [8] is 8 days.

As to `CC(C)NC(=N)c1ccc(-n2cc(-c3cc(C(=N)NC(C)C)ccc3O)nn2)cc1.Cl`, the 50% inhibitory concentration (IC50) in [1] is greater than 179000 nM; in [2] it was 116 nM; in [4] it was 28 nM; in data set [6] it was greater than 100000 nM. In addition, the results for the selectivity ratio in [3] and in data set [5] were greater than 1540 and greater than 6390, respectively. In addition, the Activity result in data set [9] is “Toxic”; in data set [8], 28.75 days.

With `CC(C)NC(=N)c1ccc(-c2cn(-c3cccc(C(=N)NC(C)C)c3)nn2)cc1`, the IC50 in data set [1] is 193000 nM; in [2] it was 462 nM; in [4], 43 nM; in data set [6], 58000 nM. For the same compound, the selectivity ratio is 418 in data set [3], 4490 in data set [5] and 3 in data set [7].

Take `COc1cc(C(=N)N)ccc1-n1cc(-c2ccc(C(=N)N)cc2)nn1.Cl.Cl`: the IC50 in [1] is greater than 183000 nM; in data set [2], 38 nM; in data set [4], 9 nM; in [6], greater than 40000 nM. Further, the selectivity ratio was greater than 4820 in data set [3] and greater than 20300 in [5]. Also, the figures for the Activity entry in [9] and in data set [8] were “Toxic” and 34 days, respectively.

Consider `Cl.Cl.N=C(N)c1ccc(-n2cc(-c3cccc(C(=N)N)c3)nn2)cc1`, for which the half-maximal inhibitory concentration (IC50) in [1] was determined as 8600 nM; in [2], 8 nM; in [4], 3 nM; in data set [6] it was 12000 nM. Moreover, the selectivity ratio was 1080 in [3], 2870 in data set [5] and less than 1 in data set [7]. In addition, in data set [8], the Activity stood at 17.33 days.

For `Cl.Cl.N=C(N)c1ccc(-c2cn(-c3cccc(C(=N)N)c3)nn2)cc1`, the IC50 stood at 86000 nM in data set [1], 6 nM in data set [2], 4 nM in data set [4] and 17000 nM in [6]. In addition, the selectivity ratio in data set [3] came out at 14300; in data set [5], 21500; in [7] it was 5. In addition, the Activity in [8] amounted to 18 days.

In the case of `COc1cc(C2=NCCN2)ccc1-n1cc(-c2ccc(C3=NCCN3)cc2)nn1`, the IC50 in data set [1] was greater than 176000 nM; in data set [2] it was 675 nM; in data set [4], 17 nM; in data set [6] it was greater than 100000 nM. Further, the results for the selectivity ratio in data set [3] and in [5] were greater than 261 and greater than 10400, respectively.

For `CC(C)NC(=N)c1ccc(-n2cc(-c3cccc(C(=N)NC(C)C)c3)nn2)cc1`, the IC50 in data set [1] is greater than 190000 nM; in [2], 539 nM; in [4], 38 nM; in [6], greater than 100000 nM. The selectivity ratio is greater than 353 in data set [3] and greater than 5000 in data set [5].

As to `COc1ccc(C2=NCCN2)cc1-n1cc(-c2cccc(C3=NCCN3)c2)nn1`, the IC50 was greater than 172000 nM in data set [1], 7830 nM in data set [2], 30 nM in data set [4] and greater than 100000 nM in data set [6]. In addition, the selectivity ratio in data set [3] is greater than 22; in data set [5], greater than 5730.

Consider `COc1cc(C(=N)NC(C)C)ccc1-n1cc(-c2cccc(C(=N)NC(C)C)c2)nn1`, for which the IC50 in data set [1] was greater than 159000 nM; in [2], 1960 nM; in data set [4], 55 nM; in data set [6] it was greater than 100000 nM. Besides, the values for the selectivity ratio in data set [3] and in [5] were greater than 81 and greater than 2890, respectively.

The term IC50 denotes the concentration needed to halve the response being measured.

The record behind these values is ChEMBL document CHEMBL1156777, “Synthesis and antiprotozoal activity of cationic 1,4-diphenyl-1H-1,2,3-triazoles” (J Med Chem, 2010).
